The values that follow come from ChEMBL document CHEMBL3112552, “Structure activity relationship studies of 3-arylsulfonyl-pyrido[1,2-a]pyrimidin-4-imines as potent 5-HT₆ antagonists” (Bioorg Med Chem, 2014).

Structures are written as SMILES. Active and inactive are the calls of the source.

In series [1] the target is T1, 5-hydroxytryptamine receptor 6 (Homo sapiens, UniProt P50406). Kind of series: Antagonist activity at human cloned 5-HT6 receptor expressed in HeLa cells assessed as inhibition of 5-HT-stimulated conversion of [alpha-33P]ATP to [33P]cAMP. It counts as functional, cell-based.
The target of series [2] is T1, 5-hydroxytryptamine receptor 6. Kind of series: Displacement of [3H]LSD from human cloned 5-HT6 receptor expressed in HeLa cells. Type of series: cell-based. For orientation: Loss of bound radioactivity is the signal in a displacement assay; it reports binding, not function.
Series [3] in a line: Half life in human liver microsomes at 0.5 uM in presence of NADPH. It counts as ADME. The method in brief: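 Test compound incubated with human liver microsomes (1 mg/ml) plus NADPH (1 mM) for 0–45 min. Reactions were stopped and parent remaining in supernatant was quantified by LC–MS/MS. T1/2 was taken from the plot of % remaining versus time. Omeprazole was run as a reference control.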
For orientation: Liver microsomes are a subcellular fraction often used to study metabolism.

The nature of series [4]: Oral bioavailability in rat. Type of series: ADME, organism-based. The settings on record: in vivo.
Series [5] is described as follows: Permeability of the compound. It counts as ADME. The settings on record: not told; read-out: permeability.
A short description of series [6]: Ratio of drug level in brain to plasma in rat at 10 mg/kg, ip. Type of series: ADME, organism-based. Set-up: dose 10 mg/kg, route intraperitoneal. The settings on record: read-out: BPR. The method in brief:
(§1)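 Rats received a single intraperitoneal dose of 10 mg/kg. Brain and plasma drug levels were measured 30 minutes post-dose, and the brain/plasma ratio was derived from them.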

The subject of series [7] is Brain. Kind of series: Drug uptake in rat brain at 10 mg/kg, ip. The settings on record: in vivo, read-out: Drug uptake. Set-up: dose 10 mg/kg, route intraperitoneal. Type of series: ADME, organism-based. An outline of the steps: as §1

T1 sequence (P50406 whole entry): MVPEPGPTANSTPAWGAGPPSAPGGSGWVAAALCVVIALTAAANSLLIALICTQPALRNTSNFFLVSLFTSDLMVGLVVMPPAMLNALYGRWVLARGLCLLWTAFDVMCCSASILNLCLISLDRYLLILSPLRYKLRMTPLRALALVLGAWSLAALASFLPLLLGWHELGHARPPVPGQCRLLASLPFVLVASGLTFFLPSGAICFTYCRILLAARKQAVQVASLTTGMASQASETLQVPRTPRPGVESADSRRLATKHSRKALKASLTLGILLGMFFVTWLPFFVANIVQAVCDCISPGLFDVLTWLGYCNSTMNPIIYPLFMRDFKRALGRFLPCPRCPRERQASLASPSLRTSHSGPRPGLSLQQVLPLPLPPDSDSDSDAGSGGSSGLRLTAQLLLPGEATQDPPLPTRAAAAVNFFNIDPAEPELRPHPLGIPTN

Take `CCOc1nc2ccccn2c(=N)c1S(=O)(=O)c1ccccc1`: the “antagonist activity (active/inactive call)” value in series [1] was “Active”. For the same compound, the IC50 (as a rule, the midpoint of a concentration-inhibition curve) in series [2] was 12 nM.
For `CCCc1ccn2c(=N)c(S(=O)(=O)c3ccccc3)c(SC)nc2c1`, the “antagonist activity (active/inactive call)” value in series [1] was “Active”. Also, in series [2], the IC50 was 700 nM.
Turning to `CSc1nc2ccccn2c(=N)c1S(=O)(=O)c1ccc(C(C)(C)C)cc1`, the “antagonist activity (active/inactive call)” value in series [1] is “Active”. Further, in series [3], the half-life (as a rule, the time needed for the level to fall by half in the phase considered) at 0.5 µM came to 3.9 min. This compound also registered an IC50 in series [2] of 65 nM.
As for `CSc1nc2ccccn2c(=N)c1S(=O)(=O)c1ccc2ccccc2c1`, the “antagonist activity (active/inactive call)” value in series [1] was “Active”. In series [2], this compound returned an IC50 of 59 nM.
Regarding `CSc1nc2ccc(F)cn2c(=N)c1S(=O)(=O)c1ccccc1`, the “antagonist activity (active/inactive call)” value in series [1] was “Active”. Moreover, the IC50 in series [2] came out at 28 nM.
With `CCc1ccn2c(=N)c(S(=O)(=O)c3ccccc3)c(SC)nc2c1`, in series [1], the “antagonist activity (active/inactive call)” value was “Active”. In addition, in series [2], the IC50 was found to be 80 nM.
As for `CSc1nc2ccccn2c(=N)c1S(=O)(=O)c1ccccc1`, in series [1], the “antagonist activity (active/inactive call)” value was “Active”. The bioavailability (usually dose-corrected exposure relative to a reference, in per cent) in series [4] was under 1%. Further, the Papp in series [5] amounted to 17 ×10⁻⁶ cm/s. Also, the Kp in series [6] amounted to 1.2. Further, the concentration in series [7] amounted to 1900 nM. Also, the half-life at 0.5 µM in series [3] turned out to be 5.2 min.
For `CSc1nc2ccccn2c(=N)c1S(=O)(=O)c1ccccc1Cl`, the “antagonist activity (active/inactive call)” value in series [1] is “Active”. Moreover, the IC50 in series [2] came to 11 nM.
With `COc1nc2ccccn2c(=N)c1S(=O)(=O)c1ccccc1`, the “antagonist activity (active/inactive call)” value in series [1] was “Active”. In addition, the half-life at 0.5 µM in series [3] was 13.7 min. In addition, the half-maximal inhibitory concentration (IC50) in series [2] is 21 nM.
For `CSc1nc2c(Cc3ccccc3)cccn2c(=N)c1S(=O)(=O)c1ccccc1`, the “antagonist activity (active/inactive call)” value in series [1] was “Active”. In series [3], the half-life at 0.5 µM amounted to 5.5 min. Besides, the IC50 in series [2] came to 330 nM.
Turning to `CSc1nc2c3ccccc3ccn2c(=N)c1S(=O)(=O)c1ccccc1`, in series [1], the “antagonist activity (active/inactive call)” value was “Active”. In series [3], the half-life at 0.5 µM was found to be 7.9 min. The compound further came in with a concentration for half-maximal inhibition (IC50) in series [2] of 55 nM.
As for `C/N=c1/c(S(=O)(=O)c2ccccc2)c(SC)nc2ccccn12`, the “antagonist activity (active/inactive call)” value in series [1] is “Active”. For the same compound, the half-life at 0.5 µM in series [3] was determined as 2.8 min. The same compound had an IC50 in series [2] of 120 nM.
For `CSc1nc2ccccn2c(=N)c1S(=O)(=O)c1ccc(F)cc1`, in that order: “Active”, 3.1 min and 22 nM.
In the case of `CSc1nc2c(Br)cc(C)cn2c(=N)c1S(=O)(=O)c1ccccc1`, the “antagonist activity (active/inactive call)” value in series [1] was “Active”. Also, in series [2], the IC50 came out at 126 nM.
As for `CSc1nc2c(C)cccn2c(=N)c1S(=O)(=O)c1ccccc1`, the “antagonist activity (active/inactive call)” value in series [1] was “Active”. The compound further had an IC50 in series [2] of 3.4 nM.
Consider `CNc1nc2ccccn2c(=N)c1S(=O)(=O)c1ccccc1`, for which the “antagonist activity (active/inactive call)” value in series [1] is “Active”. Moreover, the half-life at 0.5 µM in series [3] turned out to be 7.2 min. This compound had an IC50 in series [2] of 2.4 nM.
Consider `CSc1nc2c3ncccc3ccn2c(=N)c1S(=O)(=O)c1ccccc1`, for which, in series [1], the “antagonist activity (active/inactive call)” value was “Active”. Also, in series [2], the IC50 is 57 nM.
In the case of `C[S+]([O-])c1nc2ccccn2c(=N)c1S(=O)(=O)c1ccccc1` (stereo unspecified), the “antagonist activity (active/inactive call)” value in series [1] is “Active”. This compound came in with a 50% inhibitory concentration (IC50) in series [2] of 250 nM.
On to `CSc1nc2cc(C)ccn2c(=N)c1S(=O)(=O)c1ccccc1`, for which the “antagonist activity (active/inactive call)” value in series [1] was “Active”. Moreover, the IC50 in series [2] was found to be 41 nM.
As to `CSc1nc2ccccn2c(=N)c1S(=O)(=O)c1ccc(OC(F)(F)F)cc1`, the “antagonist activity (active/inactive call)” value in series [1] is “Active”. For the same compound, the half-life at 0.5 µM in series [3] amounted to 2.8 min. The IC50 in series [2] worked out at 420 nM.
For `CSc1nc2ccccn2c(=O)c1S(=O)(=O)c1ccccc1`, in that order: “Active”, 40 min and 52 nM.
For the compound `CSc1nc2ccccn2/c(=N\C(C)=O)c1S(=O)(=O)c1ccccc1`, in series [1], the “antagonist activity (active/inactive call)” value was “Active”. Moreover, the half-life at 0.5 µM in series [3] amounted to 43 min. Moreover, the 50% inhibitory concentration (IC50) in series [2] was 83 nM.
On to `CSc1nc2ccc(C)cn2c(=N)c1S(=O)(=O)c1ccccc1`, for which, in series [1], the “antagonist activity (active/inactive call)” value was “Active”. Also, the IC50 in series [2] worked out at 1.3 nM.
For `CSc1nc2ccc(Cl)cn2c(=N)c1S(=O)(=O)c1ccccc1`, the “antagonist activity (active/inactive call)” value in series [1] was “Active”. Moreover, the IC50 in series [2] turned out to be 28 nM.
As for `CSc1nc2c(C)cc(Br)cn2c(=N)c1S(=O)(=O)c1ccccc1`, in series [1], the “antagonist activity (active/inactive call)” value is “Active”. The IC50 in series [2] was found to be 12 nM.
As to `CSc1nc2c(C)cc(Cc3ccccc3)cn2c(=N)c1S(=O)(=O)c1ccccc1`, in series [1], the “antagonist activity (active/inactive call)” value is “Active”. In addition, the IC50 in series [2] came out at 60 nM.
For `N=c1c(S(=O)(=O)c2ccccc2)c(NCCO)nc2ccccn12`, the “antagonist activity (active/inactive call)” value in series [1] is “Active”. The IC50 in series [2] was found to be 42 nM.
As for `CSc1nc2ccc(C(N)=O)cn2c(=N)c1S(=O)(=O)c1ccccc1`, the “antagonist activity (active/inactive call)” value in series [1] is “Active”. In series [2], this compound returned a concentration for half-maximal inhibition (IC50) of 8.8 nM.
Turning to `CSc1nc2ccc(Br)cn2c(=N)c1S(=O)(=O)c1ccccc1`, in series [1], the “antagonist activity (active/inactive call)” value was “Active”. In addition, the half-life at 0.5 µM in series [3] came to 7.5 min. This compound registered an IC50 in series [2] of 56 nM.
Regarding `CSc1nc2ccccn2c(=N)c1S(=O)(=O)c1ccc(Cl)c(Cl)c1`, the “antagonist activity (active/inactive call)” value in series [1] is “Active”. Besides, in series [3], the half-life at 0.5 µM amounted to 3.1 min. For the same compound, the IC50 in series [2] is 18 nM.
For the compound `Cc1ccc(Nc2nc3ccc(C)cn3c(=N)c2S(=O)(=O)c2ccccc2)nc1`, the “antagonist activity (active/inactive call)” value in series [1] is “Active”. Also, the IC50 in series [2] was 60 nM.
For the compound `COc1ccc2[nH]c([S+]([O-])Cc3ncc(C)c(OC)c3C)nc2c1` (stereo unspecified) [OMEPRAZOLE], the half-life at 0.5 µM in series [3] turned out to be 26 min.
Regarding `CSc1nc2ccccn2c(=N)c1S(=O)(=O)c1cc(C)c(Cl)cc1C`, the “antagonist activity (active/inactive call)” value in series [1] was “Active”. Moreover, in series [3], the half-life at 0.5 µM is 4.1 min. In series [2], the IC50 stood at 50 nM.
In the case of `COC(=O)c1ccc2nc(SC)c(S(=O)(=O)c3ccccc3)c(=N)n2c1`, the “antagonist activity (active/inactive call)” value in series [1] is “Active”. This compound showed an IC50 in series [2] of 470 nM.
Regarding `CCNc1nc2ccccn2c(=N)c1S(=O)(=O)c1ccccc1`, the “antagonist activity (active/inactive call)” value in series [1] was “Active”. The same compound gave an IC50 in series [2] of 2 nM.
